Experimental data of several laboratories.
Compare with care: the assays were run in different laboratories.
ADRB1: Beta-1 adrenergic receptor (ADRB1, Homo sapiens, UniProt P08588)
PKN1: Serine/threonine-protein kinase N1 (PKN1, Homo sapiens, UniProt Q16512)
HDAC9: Histone deacetylase 9 (HDAC9, Homo sapiens, UniProt Q9UKV0)

| Structure (SMILES) | target | assay | setting | quantity | value |
| --- | --- | --- | --- | --- | --- |
| O=C(O)CNc1cccc(CN(Cc2ccc(-n3cccn3)cc2)S(=O)(=O)c2cccnc2)n1 | ADRB1 | ligand displacement, radioligand | 10 µM | inhibition | 2% |
| C=CC(=O)N1CCC(COCC(=O)N2CCN(c3nc(-c4cnc(N)nc4C(F)F)nc(N4CCOC[C@@H]4C)n3)CC2)CC1 | PKN1 | binding, competition with immobilised ligand | 1 µM | remaining binding | 100% |
| O=C(NO)c1cncc(OS(=O)(=O)Oc2ccc(-n3ccnc3)cc2)c1 | HDAC9 | enzyme activity, inhibitor, fluorescence | 10 µM | inhibition | 49% |
| CNc1ncc2c(/C=C/C(=O)N3CCC(OC)CC3)nn(Cc3cccc(C(F)(F)F)c3)c2n1 | Cyclin-dependent kinase 18, with cyclin Y (CDK18, Homo sapiens, UniProt Q07002) | enzyme activity, inhibitor, radiometric | 1 µM | remaining activity | 99% |
| CC(C)OC(=O)CNc1cccc(CN(Cc2ccc(-n3cccn3)cc2)S(=O)(=O)c2cccnc2)n1 | ADRB1 | ligand displacement, radioligand | 10 µM | inhibition | 0% |
| O=C(NO)c1cc(F)cc(OS(=O)(=O)Oc2ccccc2)c1 | HDAC9 | enzyme activity, inhibitor, fluorescence | 10 µM | inhibition | 33% |
| Cc1cc([C@@H](C)Nc2ccccc2C(=O)O)c2nc(N3CCC(F)(F)CC3)c(C#N)c(=O)n2c1 | NUAK family SNF1-like kinase 2 (NUAK2, Homo sapiens, UniProt Q9H093) | binding, competition with immobilised ligand | 10 µM | remaining binding | 70% |
| COc1cc(-c2cncc3c2CN(C)Cc2cc(N4CCNCC4)ccc2-3)cc(OC)c1OC | PKN1 | enzyme activity, inhibitor | 1 µM | remaining activity | 102% |
| O=C(/C=C/c1cccc(OS(=O)(=O)Oc2ccc(C(F)(F)F)cc2)c1)NO | HDAC9 | enzyme activity, inhibitor, fluorescence | 10 µM | inhibition | 13% |
| N=c1c[n+](N2CCOCC2)[n-]o1 | NAD-dependent protein deacylase sirtuin-5, mitochondrial (SIRT5, Homo sapiens, UniProt Q9NXA8) | enzyme activity, inhibitor | – | KI (inactivation) | 4 µM |
| C[C@H]1O[C@H](O[C@H]2[C@H](O)[C@@H](O)[C@@H](O[C@H]3[C@H](O)[C@@H](O)C(O)O[C@@H]3CO)O[C@@H]2CO)[C@H](O)[C@@H](O)[C@@H]1N[C@H]1C=C(CO)[C@@H](O)[C@H](O)[C@H]1O (some centres unmarked) | Pancreatic alpha-amylase (Homo sapiens, UniProt P04746) | enzyme activity, inhibitor | 200 µg/mL | inhibition | 97.5% |
